ChEMBL document CHEMBL1140209, “Synthesis and pharmacological characterization of novel druglike corticotropin-releasing factor 1 antagonists” (J Med Chem, 2008)
Calls of active or inactive are those of the source. The rule behind the calls is not given here.

How the values were obtained:
[1] = target: T1, Corticotropin-releasing factor receptor 1 (Homo sapiens, UniProt P34998); test: Displacement of [125I]sauvagine from human recombinant CRF1 receptor expressed in CHO cells; assay type: cell-based
T1 sequence (P34998 whole entry): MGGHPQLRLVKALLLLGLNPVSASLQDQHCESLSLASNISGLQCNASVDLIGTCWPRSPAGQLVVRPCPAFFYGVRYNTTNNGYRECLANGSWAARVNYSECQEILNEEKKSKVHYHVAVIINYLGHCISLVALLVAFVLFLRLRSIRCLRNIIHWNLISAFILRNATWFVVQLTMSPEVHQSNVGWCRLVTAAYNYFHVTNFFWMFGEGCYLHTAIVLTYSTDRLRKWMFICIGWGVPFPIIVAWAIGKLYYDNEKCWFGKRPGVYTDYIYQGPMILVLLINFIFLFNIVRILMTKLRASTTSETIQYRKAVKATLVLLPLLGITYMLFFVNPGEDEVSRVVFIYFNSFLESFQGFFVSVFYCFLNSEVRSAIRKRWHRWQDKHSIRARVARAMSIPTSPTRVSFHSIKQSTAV

[2] = Ratio of drug level in brain to plasma in rat at 1 mg/kg, iv after 1 hr; assay type: ADME, organism-based; design: dose 1 mg/kg, route intravenous; settings: brain and plasma
[3] = Volume of distribution at steady state in marmoset at 1 mg/kg, iv or 10 mg/kg, po; assay type: ADME, organism-based, Callithrix jacchus; settings: in vivo, read-out: Vdss
[4] = Volume of distribution at steady state in rat at 1 mg/kg, iv or 10 mg/kg, po; assay type: ADME, organism-based; settings: in vivo, read-out: Vdss
Meriones unguiculatus [5] = test: Anxiolytic activity in po dosed Mongolian gerbils forepaw treading model assessed as reduction of time spent in CRF-induced piano playing behavior administered 1 hr before CRF challenge; assay type: functional, organism-based
[6] = Plasma clearance in rat at 1 mg/kg, iv or 10 mg/kg, po; assay type: ADME, organism-based
Callithrix jacchus [7] = test: Anxiolytic activity in po dosed marmoset assessed as reduction of number of postures by marmoset human threat test; assay type: functional, organism-based
[8] = Plasma clearance in marmoset at 1 mg/kg, iv or 10 mg/kg, po; assay type: ADME, organism-based, Callithrix jacchus
[9] = target: T2, Corticotropin-releasing factor receptor 2 (Homo sapiens) (UniProt Q13324); test: Antagonist activity at human CRF2 receptor expressed in CHO cells assessed as effect on sauvagine-induced cAMP production; assay type: functional, cell-based
T2 sequence (whole entry): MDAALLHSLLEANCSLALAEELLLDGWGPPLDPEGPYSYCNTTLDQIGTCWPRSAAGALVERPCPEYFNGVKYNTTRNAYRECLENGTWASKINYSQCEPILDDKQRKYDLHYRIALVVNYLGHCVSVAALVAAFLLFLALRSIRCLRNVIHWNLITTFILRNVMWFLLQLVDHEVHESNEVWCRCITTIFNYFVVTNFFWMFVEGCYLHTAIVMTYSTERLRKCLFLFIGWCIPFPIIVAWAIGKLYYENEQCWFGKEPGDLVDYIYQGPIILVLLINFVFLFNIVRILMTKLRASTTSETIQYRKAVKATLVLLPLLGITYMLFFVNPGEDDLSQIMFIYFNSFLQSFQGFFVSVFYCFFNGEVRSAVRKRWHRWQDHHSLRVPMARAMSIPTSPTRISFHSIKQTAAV
Outline: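 CHO cells expressing human CRF2 receptor; cAMP was stimulated with 0.5 nM sauvagine, and the antagonist was tested at concentrations up to 10 µM.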

[10] = Oral bioavailability in rat at 10 mg/kg; assay type: ADME, organism-based; settings: in vivo
[11] = Oral bioavailability in marmoset at 10 mg/kg; assay type: ADME, organism-based, Callithrix jacchus; settings: in vivo
Meriones unguiculatus [12] = test: Anxiolytic activity in Mongolian gerbils forepaw treading model assessed as reduction of time spent in CRF-induced piano playing behavior at 30 mg/kg, po administered 60 mins before CRF challenge; assay type: functional, organism-based; design: dose 30 mg/kg
[13] = Ratio of drug level in brain to plasma in gerbil at 10 mg/kg, po after 1 hr; assay type: ADME, organism-based; design: dose 10 mg/kg, route oral; settings: gerbillinae, brain and plasma
[14] = Half life in rat at 1 mg/kg, iv or 10 mg/kg, po; assay type: ADME, organism-based; settings: in vivo
Meriones unguiculatus [15] = test: Anxiolytic activity in Mongolian gerbils forepaw treading model assessed as reduction of time spent in CRF-induced piano playing behavior at 30 mg/kg, po administered 360 mins before CRF challenge; assay type: functional, organism-based; design: dose 30 mg/kg
[16] = Half life in marmoset at 1 mg/kg, iv or 10 mg/kg, po; assay type: ADME, organism-based, Callithrix jacchus; settings: in vivo
Meriones unguiculatus [17] = test: Anxiolytic activity in Mongolian gerbils forepaw treading model assessed as reduction of time spent in CRF-induced piano playing behavior at 30 mg/kg, po administered 180 mins before CRF challenge; assay type: functional, organism-based; design: dose 30 mg/kg
[18] = target: T1, Corticotropin-releasing factor receptor 1; test: Antagonist activity at human CRF1 receptor expressed in CHO cells assessed as effect on sauvagine-induced cAMP production; assay type: functional, cell-based; settings: read-out: pA2 (converted)
Outline: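 CHO cells transfected with human CRF1 receptor; sauvagine concentration-response curves for cAMP were run with increasing antagonist concentrations and analysed by Schild plot (n = 6). Potency was taken as pA2, the concentration that doubles the sauvagine ED50. Antagonist alone, up to 10 µM, was also tested on cAMP without sauvagine.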

Callithrix jacchus [19] = test: Toxic sedative effect in po dosed marmoset assessed as effect on number of physiological jumps; assay type: toxicity, organism-based; settings: in vivo
Rattus norvegicus = test: Anxiolytic activity in ip dosed ultrasonic vocalization rat model assessed as reduction of vocalization duration administered 30 mins before ultrasonic vocalizations; assay type: functional, organism-based

Row | Compound | IC50 [1] [nM] | further results
1 | CCOc1ccc(N2CCc3c(-n4ccc(N5CCNC5=O)n4)cc(C)nc32)c(C)c1 | 316 | 
2 | Cc1cc(-n2ccc(N3CCNC3=O)n2)c2c(n1)N(c1ccc(C#N)cc1C)CC2 | 67.6 | 
3 | Cc1cc(-n2ccc(N3CCNC3=O)n2)c2c(n1)N(c1ccc(C#N)cc1C(F)(F)F)CC2 | 32.4 | 
4 | Cc1cc(-n2ccc(N3CCNC3=O)n2)c2c(n1)N(c1ccc(Cl)cc1Cl)CC2 | 158 | 
5 | Cc1cc(-n2ccc(N3CCNC3=O)n2)c2c(n1)N(c1ccc(OC(F)(F)F)cc1C)CC2 | 67.6 | 
6 | CCc1cc(C#N)ccc1N1CCc2c(-n3ccc(N4CCNC4=O)n3)cc(C)nc21 | 50.1 | 
7 | Cc1cc(-n2ccc(N3CCNC3=O)n2)c2c(n1)N(c1ccc(OC(C)C)cc1C)CC2 | 1230 | 
8 | Cc1cc(-n2ccc(-n3cc[nH]c3=O)n2)c2c(n1)N(c1ccc(C(F)(F)F)cc1C(F)(F)F)CC2 | 89.1 | 
9 | COc1ccc(N2CCc3c(-n4ccc(N5CCNC5=O)n4)cc(C)nc32)c(C(F)F)c1 | 56.2 | 
10 | Cc1cc(-n2ccc(N3CCNC3=O)n2)c2c(n1)N(c1ccc(C#N)cc1OC(F)(F)F)CC2 | 120 | 
11 | Cc1cc(-n2ccc(N3CCNC3=O)n2)c2c(n1)N(c1ccc(-n3cccn3)cc1C)CC2 | 372 | 

Continued, in another order:

Row | IC50 [1] [nM] | Compound | further results
12 | 123 | COc1ccc(N2CCc3c(-n4ccc(N5CCCC5=O)n4)cc(C)nc32)c(C)c1 | 
13 | 309 | COc1ccc(N2CCc3c(-n4ccc(N5CCNS5(=O)=O)n4)cc(C)nc32)c(C)c1 | 
14 | 1950 | COc1ccc(N2CCc3c(-n4ccc(N5CCOC5=O)n4)cc(C)nc32)c(C)c1 | 
15 | 794 | COc1ccc(N2CCc3c(-n4ccc(N5CCN(C)C5=O)n4)cc(C)nc32)c(C)c1 | 
16 | 66.1 | COc1ccc(N2CCc3c(-n4ccc(N5CCNC5=O)n4)cc(C)nc32)c(C)c1 [EMICERFONT] | Kp at 1 h [2]: 3.7; Vd [3]: 4.7 L/kg; Vd [4]: 2.4 L/kg; Activity (Meriones unguiculatus [5]): Dose-dependent effect; clearance [6]: 19 mL/min/kg; Activity (Callithrix jacchus [7]): Dose-dependent effect; clearance [8]: 16 mL/min/kg; Activity [9]: inactive; bioavailability [10]: 66%; bioavailability [11]: 65%; Activity (Meriones unguiculatus [12]): Active; Kp at 1 h [13]: 4.7; half-life [14]: 1.6 h; Activity (Meriones unguiculatus [15]): Active; half-life [16]: 3.7 h; Activity (Meriones unguiculatus [17]): Active; Kb [18]: 72.4 nM; Activity (Callithrix jacchus [19]): Non-toxic; Activity (Rattus norvegicus): Dose-dependent effect
17 | 145 | COc1ccc(N2CCc3c(-n4ccc(N5CCCNC5=O)n4)cc(C)nc32)c(C)c1 | 
18 | 120 | COc1ccc(N2CCc3c(-n4ccc(-n5cc[nH]c5=O)n4)cc(C)nc32)c(C)c1 | 
19 | 363 | COc1cc(-n2cccn2)ccc1N1CCc2c(-n3ccc(-n4cc[nH]c4=O)n3)cc(C)nc21 | 
20 | 3240 | COc1ccc(N2CCc3c(-n4ccc(N5CCCS5(=O)=O)n4)cc(C)nc32)c(C)c1 | 
